Assay [1] concerns Escherichia coli. Briefly: Antimicrobial activity against Escherichia coli K-12 harboring gyrA A83 mutant gene by agar dilution method. It is filed as functional. A general note: In agar dilution the substance is mixed into plates at graded concentrations.
The test system of assay [2] is Escherichia coli. The assay can be described thus: Antimicrobial activity against Escherichia coli K-12 harboring gyrA L83, N87 mutant gene by agar dilution method. The format is functional.
For assay [3], the system named is Escherichia coli. The assay can be described thus: Antimicrobial activity against Escherichia coli K-12 harboring gyrA L83, N87 and parC K84 mutant gene by agar dilution method. It is filed as functional.
For assay [4], the system named is Escherichia coli. The assay can be described thus: Antimicrobial activity against Escherichia coli K-12 harboring gyrA L83, N87 and parC I80 mutant gene by agar dilution method. It is filed as functional.
Assay [5] has as its system Escherichia coli. Briefly: Antimicrobial activity against Escherichia coli […] harboring gyrA L83, N87, parC I80 and parE M464 mutant gene by agar dilution method. It is filed as functional, K-12. In short, it runs like this:
(§1)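 Clinical E. coli isolates, with topoisomerase QRDR genotype (gyrA, gyrB, parC, parE) found by PCR sequencing. MICs for ciprofloxacin, gatifloxacin, levofloxacin and norfloxacin were measured by CLSI agar dilution using a modified dilution scheme. Where the agar dilution MIC was <1 μg/ml, the value came from at least two Etest measurements.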

Assay [6] deals with Escherichia coli. The assay can be described thus: Antimicrobial activity against […] harboring gyrA L83, N87, parC I80 and parE […] mutant gene by agar dilution method. It is filed as functional, K-12. In short, it runs like this:
as §1

For assay [7], the system named is Escherichia coli. The assay can be described thus: Antimicrobial activity against Escherichia coli K-12 harboring gyrA L83, N87 and parC I80, G84 mutant gene by agar dilution method. The format is functional.
Assay [8] relates to Escherichia coli. Briefly: Antimicrobial activity against […] harboring gyrA L83, N87, gyrB T471 and parC I80, G84 mutant gene by agar dilution method. It is filed as functional, K-12. In short, it runs like this:
as §1

For assay [9], the system named is Escherichia coli. The assay can be described thus: Antimicrobial activity against Escherichia coli […] harboring gyrA L83, N87, parC I80, K84 and parE D460 mutant gene by agar dilution method. The format is functional, K-12. In short, it runs like this: as §1
The test system of assay [10] is Escherichia coli. Briefly: Antimicrobial activity against Escherichia coli K-12 harboring gyrA L83, Y87 mutant gene by agar dilution method. The format is functional.
For assay [11], the system named is Escherichia coli. The assay can be described thus: Antimicrobial activity against Escherichia coli K-12 harboring gyrA L83, Y87 and parC K84 mutant gene by agar dilution method. It is filed as functional.
The test system of assay [12] is Escherichia coli. Briefly: Antimicrobial activity against Escherichia coli K-12 harboring gyrA L83, Y87 and parC I80 mutant gene by agar dilution method. It is filed as functional.
Assay [13] concerns Escherichia coli. Briefly: Antimicrobial activity against Escherichia coli […] harboring gyrA L83, Y87, parC I80 and parE A458 mutant gene by agar dilution method. The format is functional, K-12. In short, it runs like this: as §1
The test system of assay [14] is Escherichia coli. Briefly: Antimicrobial activity against Escherichia coli K-12 harboring gyrA L83, Y87 and parC I80, G84 mutant gene by agar dilution method. The format is functional.
Assay [15] has as its system Escherichia coli. Briefly: Antimicrobial activity against Escherichia coli harboring gyrA L83, Y87, parC I80, G84 and parE A458 mutant gene by agar dilution method.
In assay [16] the test system is Escherichia coli. The assay can be described thus: Antimicrobial activity against Escherichia coli K-12 harboring by agar dilution method. It is filed as functional.

As usually defined, the MIC is the least concentration at which growth counts as inhibited. Low values mean inhibition by little substance, high ones a need for much substance.

Converted amounts (≈) assume the structure as drawn.

For `C[C@H]1COc2c(N3CCN(C)CC3)c(F)cc3c(=O)c(C(=O)O)cn1c23.C[C@H]1COc2c(N3CCN(C)CC3)c(F)cc3c(=O)c(C(=O)O)cn1c23.O` [LEVOFLOXACIN], the MIC was found to be 0.168 mg/L in the assay on Escherichia coli [1]; 10 mg/L in the assay with Escherichia coli [2]; 50 mg/L against Escherichia coli [3]; 8 mg/L with Escherichia coli [4]; 50 mg/L against Escherichia coli [5]; 20 mg/L with Escherichia coli [6]. For the same compound, the MIC in the assay on Escherichia coli [7] was determined as 50 mg/L; in the assay with Escherichia coli [8] it was 30 mg/L; in the assay with Escherichia coli [9], 50 mg/L; with Escherichia coli [10], 2 mg/L; against Escherichia coli [11] it was 50 mg/L; in the assay on Escherichia coli [12], 10 mg/L. The MIC worked out at 50 mg/L in the assay with Escherichia coli [13], 50 mg/L in the assay on Escherichia coli [14] and 200 mg/L in the assay with Escherichia coli [15].

In the case of `O=C(O)c1cn(C2CC2)c2cc(N3CCNCC3)c(F)cc2c1=O` [CIPROFLOXACIN], the MIC in the assay with Escherichia coli [9] came out at 200 mg/L (≈ 604 µM); against Escherichia coli [11], 500 mg/L (≈ 1510 µM); in the assay with Escherichia coli [14] it was 40 mg/L (≈ 121 µM); against Escherichia coli [15], 300 mg/L (≈ 905 µM).

With `COc1c(N2CCNC(C)C2)c(F)cc2c(=O)c(C(=O)O)cn(C3CC3)c12` (stereo unspecified) [GATIFLOXACIN], the MIC against Escherichia coli [1] is 0.094 mg/L (≈ 0.25 µM); with Escherichia coli [16] it was 0.007 mg/L (≈ 0.0186 µM); with Escherichia coli [2], 10 mg/L (≈ 26.6 µM); in the assay on Escherichia coli [3], 30 mg/L (≈ 79.9 µM); in the assay with Escherichia coli [4] it was 10 mg/L (≈ 26.6 µM); against Escherichia coli [5], 20 mg/L (≈ 53.3 µM). In addition, the MIC with Escherichia coli [6] was determined as 10 mg/L (≈ 26.6 µM); against Escherichia coli [7] it was 10 mg/L (≈ 26.6 µM); in the assay with Escherichia coli [8], 20 mg/L (≈ 53.3 µM); in the assay with Escherichia coli [9], 20 mg/L (≈ 53.3 µM); in the assay with Escherichia coli [10] it was 0.5 mg/L (≈ 1.33 µM); with Escherichia coli [11], 30 mg/L (≈ 79.9 µM). Also, the MIC in the assay with Escherichia coli [12] worked out at 10 mg/L (≈ 26.6 µM); against Escherichia coli [13] it was 20 mg/L (≈ 53.3 µM); with Escherichia coli [14], 10 mg/L (≈ 26.6 µM); with Escherichia coli [15], 30 mg/L (≈ 79.9 µM).

As to `CCn1cc(C(=O)O)c(=O)c2cc(F)c(N3CCNCC3)cc21` [NORFLOXACIN], the MIC against Escherichia coli [1] is 0.194 mg/L (≈ 0.608 µM); in the assay on Escherichia coli [16], 0.023 mg/L (≈ 0.072 µM); against Escherichia coli [2], 10 mg/L (≈ 31.3 µM); with Escherichia coli [3], 200 mg/L (≈ 626 µM); against Escherichia coli [4], 10 mg/L (≈ 31.3 µM); against Escherichia coli [5] it was 400 mg/L (≈ 1250 µM). Further, the MIC in the assay with Escherichia coli [6] was 50 mg/L (≈ 157 µM); against Escherichia coli [7] it was 200 mg/L (≈ 626 µM); against Escherichia coli [8], 200 mg/L (≈ 626 µM); in the assay with Escherichia coli [9], 400 mg/L (≈ 1250 µM); against Escherichia coli [10], 8 mg/L (≈ 25.1 µM); in the assay with Escherichia coli [11], 1000 mg/L (≈ 3130 µM). Moreover, the MIC came out at 50 mg/L (≈ 157 µM) in the assay with Escherichia coli [12], 300 mg/L (≈ 939 µM) against Escherichia coli [13], 100 mg/L (≈ 313 µM) against Escherichia coli [14] and 1000 mg/L (≈ 3130 µM) against Escherichia coli [15].

The values are drawn from ChEMBL document CHEMBL1629564, “Mechanisms accounting for fluoroquinolone resistance in Escherichia coli clinical isolates” (2009).
